Data: PMC9623233 (Clinical Cancer Research, 2022)

Tests used:
[1] = system: high-grade serous ovarian cancer; experiment: Antitumor activity: RECIST v1.1 response and time on treatment; type: in vivo, human
[2] = ref previous unpublished trial Eudra CT 2009-012933-31; cited from earlier work
[3] = system: α-FR–overexpressing preclinical model; experiment: Combination of CT900 and PARP inhibition, growth inhibition; type: cell-based; settings: Supplementary Fig. S3
[4] = CT900 plasma pharmacokinetics, noncompartmental analysis; type: in vivo, human; settings: Cycle 1 Day 1; for AUC(0-t) / Cmax / clearance / Tmax / Vd: human, plasma, iv
How it was run: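 Test compound was given intravenously, weekly (1–6 mg/m2) or every 2 weeks (2–12 mg/m2). Plasma concentration–time data were analysed noncompartmentally for AUClast, AUC∞, AUC0–24, Cmax, Tmax, t1/2, λz, clearance and Vss. Summaries are geometric mean with CV%, arithmetic mean and median.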

C#CCN(c1ccc(C(=O)N[C@@H](CCC(=O)N[C@H](CCC(=O)O)C(=O)O)C(=O)O)cc1)[C@H]1CCc2cc3nc(CO)[nH]c(=O)c3cc21 [CT900, N-[4-[2-propyn-1-yl[(6S)-4,6,7,8-tetrahydro-2-(hydroxymethyl)-4-oxo-3H-cyclopenta [g]quinazolin-6-yl]amino]benzoyl]-l-gamma-glutamyl-D-glutamic acid]
RECIST v1.1 response rate ([1]; 6 mg/m^2/q2Wk, medium and high α-FR, 0/9): 0%
Patients who received treatment for ≥16 weeks ([1]; 12 mg/m^2/q2Wk, medium and high α-FR, 5/25): 20%
RECIST v1.1 response rate ([1]; 12 mg/m^2/q3Wk, medium and high α-FR, 1/5): 20%
Partial responses ([1]; dose escalation cohort, high-grade serous ovarian cancer, 4 of 11): 36.4%
Overall response rate (ORR) ([1]; expansion cohorts, regardless of α-FR status, 14/64): 21.9%
Median cumulative dose at which pulmonary toxicity occurred [2]: 162 mg/m^2
Effect of combination of CT900 and PARP inhibition [3]: synergistic growth inhibition
HL Lambda_z ([4]; 1 mg/m^2 i.v., Geometric Mean, N 3): 6.1 h
HL Lambda_z ([4]; 1 mg/m^2 i.v., Mean, N 3): 6.7 h
HL Lambda_z ([4]; 1 mg/m^2 i.v., Median, N 3): 7.5 h
HL Lambda_z ([4]; 1 mg/m^2 i.v., Range, N 3): 3.2 to 9.4 h
HL Lambda_z ([4]; 2 mg/m^2 i.v., Geometric Mean, N 4): 11.8 h
HL Lambda_z ([4]; 2 mg/m^2 i.v., Mean, N 4): 12.6 h
HL Lambda_z ([4]; 2 mg/m^2 i.v., Median, N 4): 11.3 h
HL Lambda_z ([4]; 2 mg/m^2 i.v., Range, N 4): 7.5 to 20.0 h
HL Lambda_z ([4]; 6 mg/m^2 i.v., Mean, N 1): 19.9 h
HL Lambda_z ([4]; 12 mg/m^2 i.v., Geometric Mean, N 5): 28.1 h
HL Lambda_z ([4]; 12 mg/m^2 i.v., Mean, N 5): 28.7 h
HL Lambda_z ([4]; 12 mg/m^2 i.v., Median, N 5): 26.5 h
HL Lambda_z ([4]; 12 mg/m^2 i.v., Range, N 5): 23.0 to 41.0 h
AUC(0-t) ([4]; 1 mg/m2, AUC0-24, 1 mg/m^2 i.v., Mean, N 3): 1650 ng·h/mL
AUC(0-t) ([4]; 1 mg/m2, AUC0-24, 1 mg/m^2 i.v., Median, N 3): 1620 ng·h/mL
AUC(0-t) ([4]; 1 mg/m2, AUC0-24, 1 mg/m^2 i.v., Range, N 3): 1020 to 2330 ng·h/mL
AUC(0-t) ([4]; 1 mg/m2, AUClast, 1 mg/m^2 i.v., Mean, N 3): 1650 ng·h/mL
AUC(0-t) ([4]; 1 mg/m2, AUClast, 1 mg/m^2 i.v., Median, N 3): 1620 ng·h/mL
AUC(0-t) ([4]; 1 mg/m2, AUClast, 1 mg/m^2 i.v., Range, N 3): 1020 to 2330 ng·h/mL
Cmax ([4]; 1 mg/m2, C max, 1 mg/m^2 i.v., Mean, N 3): 402 ng/mL
Cmax ([4]; 1 mg/m2, C max, 1 mg/m^2 i.v., Median, N 3): 401 ng/mL
Cmax ([4]; 1 mg/m2, C max, 1 mg/m^2 i.v., Range, N 3): 374 to 432 ng/mL
clearance ([4]; 1 mg/m2, Cl, 1 mg/m^2 i.v., Mean, N 3): 20.3 mL/min
clearance ([4]; 1 mg/m2, Cl, 1 mg/m^2 i.v., Median, N 3): 20.8 mL/min
clearance ([4]; 1 mg/m2, Cl, 1 mg/m^2 i.v., Range, N 3): 10.4 to 29.7 mL/min
Tmax ([4]; 1 mg/m2, T max, 1 mg/m^2 i.v., Mean, N 3): 1 h
Tmax ([4]; 1 mg/m2, T max, 1 mg/m^2 i.v., Median, N 3): 1 h
Tmax ([4]; 1 mg/m2, T max, 1 mg/m^2 i.v., Range, N 3): 1 h
Vd ([4]; 1 mg/m2, Vss, 1 mg/m^2 i.v., Mean, N 3): 7.59 L
Vd ([4]; 1 mg/m2, Vss, 1 mg/m^2 i.v., Median, N 3): 6.75 L
Vd ([4]; 1 mg/m2, Vss, 1 mg/m^2 i.v., Range, N 3): 6.71 to 9.32 L
AUC(0-t) ([4]; 2 mg/m2, AUC0-24, 2 mg/m^2 i.v., Mean, N 4): 4890 ng·h/mL
AUC(0-t) ([4]; 2 mg/m2, AUC0-24, 2 mg/m^2 i.v., Median, N 4): 4730 ng·h/mL
AUC(0-t) ([4]; 2 mg/m2, AUC0-24, 2 mg/m^2 i.v., Range, N 4): 2520 to 7590 ng·h/mL
AUC(0-t) ([4]; 2 mg/m2, AUClast, 2 mg/m^2 i.v., Mean, N 4): 6860 ng·h/mL
AUC(0-t) ([4]; 2 mg/m2, AUClast, 2 mg/m^2 i.v., Median, N 4): 6050 ng·h/mL
AUC(0-t) ([4]; 2 mg/m2, AUClast, 2 mg/m^2 i.v., Range, N 4): 2520 to 12800 ng·h/mL
Cmax ([4]; 2 mg/m2, C max, 2 mg/m^2 i.v., Mean, N 4): 746 ng/mL
Cmax ([4]; 2 mg/m2, C max, 2 mg/m^2 i.v., Median, N 4): 759 ng/mL
Cmax ([4]; 2 mg/m2, C max, 2 mg/m^2 i.v., Range, N 4): 613 to 855 ng/mL
clearance ([4]; 2 mg/m2, Cl, 2 mg/m^2 i.v., Mean, N 4): 11.2 mL/min
clearance ([4]; 2 mg/m2, Cl, 2 mg/m^2 i.v., Median, N 4): 8.72 mL/min
clearance ([4]; 2 mg/m2, Cl, 2 mg/m^2 i.v., Range, N 4): 4.07 to 23.4 mL/min
Tmax ([4]; 2 mg/m2, T max, 2 mg/m^2 i.v., Mean, N 4): 0.9 h
Tmax ([4]; 2 mg/m2, T max, 2 mg/m^2 i.v., Median, N 4): 1 h
Tmax ([4]; 2 mg/m2, T max, 2 mg/m^2 i.v., Range, N 4): 0.5 to 1.1 h
Vd ([4]; 2 mg/m2, Vss, 2 mg/m^2 i.v., Mean, N 4): 8.52 L
Vd ([4]; 2 mg/m2, Vss, 2 mg/m^2 i.v., Median, N 4): 7.41 L
Vd ([4]; 2 mg/m2, Vss, 2 mg/m^2 i.v., Range, N 4): 6.53 to 12.7 L
AUC(0-t) ([4]; 6 mg/m2, AUC0-24, 6 mg/m^2 i.v., Mean, N 1): 15100 ng·h/mL
AUC(0-t) ([4]; 6 mg/m2, AUClast, 6 mg/m^2 i.v., Mean, N 1): 25600 ng·h/mL
Cmax ([4]; 6 mg/m2, C max, 6 mg/m^2 i.v., Mean, N 1): 2030 ng/mL
clearance ([4]; 6 mg/m2, Cl, 6 mg/m^2 i.v., Mean, N 1): 7.67 mL/min
Tmax ([4]; 6 mg/m2, T max, 6 mg/m^2 i.v., Mean, N 1): 1 h
Vd ([4]; 6 mg/m2, Vss, 6 mg/m^2 i.v., Mean, N 1): 12 L
AUC(0-t) ([4]; 12 mg/m2, AUC0-24, 12 mg/m^2 i.v., Geometric Mean, N 5): 46900 ng·h/mL
AUC(0-t) ([4]; 12 mg/m2, AUC0-24, 12 mg/m^2 i.v., Mean, N 5): 47200 ng·h/mL
AUC(0-t) ([4]; 12 mg/m2, AUC0-24, 12 mg/m^2 i.v., Median, N 5): 45400 ng·h/mL
AUC(0-t) ([4]; 12 mg/m2, AUC0-24, 12 mg/m^2 i.v., Range, N 5): 42300 to 58600 ng·h/mL
AUC(0-t) ([4]; 12 mg/m2, AUClast, 12 mg/m^2 i.v., Geometric Mean, N 5): 85900 ng·h/mL
AUC(0-t) ([4]; 12 mg/m2, AUClast, 12 mg/m^2 i.v., Mean, N 5): 87600 ng·h/mL
AUC(0-t) ([4]; 12 mg/m2, AUClast, 12 mg/m^2 i.v., Median, N 5): 83500 ng·h/mL
AUC(0-t) ([4]; 12 mg/m2, AUClast, 12 mg/m^2 i.v., Range, N 5): 68700 to 123000 ng·h/mL
Cmax ([4]; 12 mg/m2, C max, 12 mg/m^2 i.v., Geometric Mean, N 5): 5100 ng/mL
Cmax ([4]; 12 mg/m2, C max, 12 mg/m^2 i.v., Mean, N 5): 5130 ng/mL
Cmax ([4]; 12 mg/m2, C max, 12 mg/m^2 i.v., Median, N 5): 4830 ng/mL
Cmax ([4]; 12 mg/m2, C max, 12 mg/m^2 i.v., Range, N 5): 4460 to 6010 ng/mL
clearance ([4]; 12 mg/m2, Cl, 12 mg/m^2 i.v., Geometric Mean, N 5): 3.45 mL/min
clearance ([4]; 12 mg/m2, Cl, 12 mg/m^2 i.v., Mean, N 5): 3.6 mL/min
clearance ([4]; 12 mg/m2, Cl, 12 mg/m^2 i.v., Median, N 5): 3.68 mL/min
clearance ([4]; 12 mg/m2, Cl, 12 mg/m^2 i.v., Range, N 5): 2.1 to 5.05 mL/min
Tmax ([4]; 12 mg/m2, T max, 12 mg/m^2 i.v., Geometric Mean, N 5): 1 h
Tmax ([4]; 12 mg/m2, T max, 12 mg/m^2 i.v., Mean, N 5): 1 h
Tmax ([4]; 12 mg/m2, T max, 12 mg/m^2 i.v., Median, N 5): 1 h
Tmax ([4]; 12 mg/m2, T max, 12 mg/m^2 i.v., Range, N 5): 1 h
Vd ([4]; 12 mg/m2, Vss, 12 mg/m^2 i.v., Geometric Mean, N 5): 7.59 L
Vd ([4]; 12 mg/m2, Vss, 12 mg/m^2 i.v., Mean, N 5): 7.62 L
Vd ([4]; 12 mg/m2, Vss, 12 mg/m^2 i.v., Median, N 5): 7.33 L
Vd ([4]; 12 mg/m2, Vss, 12 mg/m^2 i.v., Range, N 5): 6.99 to 9.06 L
